Data on one compound can be found in article PMC9055608 (RSC Advances, 2020).

A word on the IC50: it is the point on the concentration scale where inhibition reaches its midpoint. A low value points to inhibition by little substance.

The subject of series [1] is SKMEL-28. The series can be described thus: MTT cell proliferation assay, SKMEL-28. The conditions noted are these: SKMEL-28, skin; MTT, 72 h. It counts as cell-based, human. The method, boiled down:
(§1)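 ATCC lines grown in DMEM or RPMI-1640 with 10% heat-inactivated FBS and 1% penicillin/streptomycin at 37 °C, 5% CO2. Log-phase cells seeded at about 4000–5000/well and left to adhere 24 h. Sextuplicate wells, 72 h. MTT for 4 h, then DMSO and absorbance. IC50 taken from dose–response curves.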
Background: Formazan colour is commonly taken as a measure of viable cells.

For series [2], the system named is DU-145. The series can be described thus: MTT cell proliferation assay, DU-145. The class given is cell-based, human. The conditions noted are these: DU-145, prostate; MTT, 72 h. The method, boiled down:
as §1

In series [3] the test system is N87. The experiment in a line: MTT cell proliferation assay, N87. It counts as cell-based, human. Conditions: N87, stomach; MTT, 72 h. The method, boiled down: as §1
The subject of series [4] is Calu-3. The experiment in a line: MTT cell proliferation assay, Calu-3. It counts as cell-based, human. Conditions: Calu-3, lung; MTT, 72 h. The method, boiled down:
as §1

Series [5] concerns A-549. The series can be described thus: MTT cell proliferation assay, A-549. The class given is cell-based, human. The conditions noted are these: A-549, lung; MTT, 72 h. The method, boiled down: as §1
The subject of series [6] is MDA-MB453. The experiment in a line: MTT cell proliferation assay, MDA-MB453. The class given is cell-based, human. Conditions: MDA-MB453, breast; MTT, 72 h. The method, boiled down:
as §1

The conditions of series [7]: cisplatin; cited from earlier work.
Series [8] has as its system MDA-MB231. The experiment in a line: MTT cell proliferation assay, MDA-MB231. It counts as cell-based, human. Conditions: MDA-MB231, breast; MTT, 72 h. The method, boiled down:
as §1

Series [9] has as its system A375. The series can be described thus: MTT cell proliferation assay, A375. It counts as cell-based, human. The conditions noted are these: A375, melanoma; MTT, 72 h. The method, boiled down: as §1
The nature of series [10]: Mouse weight during in vivo efficacy study. Also noted: species or system nude mice. Conditions: during the nine days of treatment.
Series [11] deals with HT-29. The series can be described thus: MTT cell proliferation assay, HT-29. The conditions noted are these: HT-29, colon; MTT, 72 h. The class given is cell-based, human. The method, boiled down:
as §1

Series [12] has as its system SKOV3. The series can be described thus: MTT cell proliferation assay, SKOV3. The class given is cell-based, human. Conditions: SKOV3, ovary; MTT, 72 h. The method, boiled down: as §1
Series [13] relates to SKBR3. The series can be described thus: MTT cell proliferation assay, SKBR3. The class given is cell-based, human. Conditions: SKBR3, breast; MTT, 72 h. The method, boiled down: as §1
Series [14] has as its system MCF-7 xenograft tumour. The series can be described thus: Pathological tissue sections. The class given is in vivo, nude mice. The conditions noted are these: positive control group, cisplatin 5 mg kg^−1. The method, boiled down:
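Tumour-bearing nude mice were anaesthetised and killed after the 9-day dosing. Heart, liver, spleen, lung, kidney, brain and tumour were fixed in 10% formalin, embedded in paraffin, cut into 4 μm sections and stained with haematoxylin–eosin.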

In series [15] the test system is MCF-7. The series can be described thus: MTT cell proliferation assay, MCF-7. It counts as cell-based, human. Conditions: MCF-7, breast; MTT, 72 h. The method, boiled down: as §1
The test system of series [16] is MCF-7 xenograft tumour. The experiment in a line: Drug efficacy in vivo, MCF-7 breast cancer model. Also noted: species or system nude mice. Conditions: positive control.

On to `N.N.[Cl][Pt][Cl]` [Cisplatin, cis-platinum, reference compound], for which the IC50 was 12.9 ± 0.96 µM in series [1]; 2.82 ± 0.14 µM in series [2]; 8.35 ± 0.3 µM in series [3]; 7.39 ± 0.25 µM in series [4]; 3.03 ± 0.24 µM in series [5]; 15.4 ± 0.83 µM in [6]. The IC50 stood at 12.8 ± 0.58 µM in [8]; 5.28 ± 0.18 µM in [9]; 4.71 ± 0.17 µM in [11]; 4.15 ± 0.3 µM in series [12]; 3.04 ± 0.17 µM in series [13]; 11.2 ± 0.6 µM in [15]. In addition, in series [7], the AUC0→t was 36 000 μg L^−1 h. For the same compound, the CL in series [7] was 0.23 L·kg/h. Besides, the “mouse weight course (in words)” value in series [10] is “obvious weight loss”. The tumour histopathology result in [14] was “a large amount of tumour cell necrosis with nucleolysis”. Further, the “Tumour weight (mean)” value in series [16] (group E, cisplatin 5 mg kg^−1 tail vein for 9 days) turned out to be 299.53 ± 109.60. In series [16] (cisplatin 5 mg kg^−1 for 9 days), the “Inhibition rate (IR) determined as tumour weight” value is listed as 64.10%.
